From ChEMBL document CHEMBL1152957, “Synthesis and biological evaluation of novel 4-azaindolyl-indolyl-maleimides as glycogen synthase kinase-3beta (GSK-3beta) inhibitors” (Bioorg Med Chem, 2009)
Activity calls are given as the source filed them. No cut-off for these calls is given here.

Legend:
[1] = target: T1, Glycogen synthase kinase-3 beta (Homo sapiens, UniProt P49841); assay: Inhibition of recombinant GST-GSK3beta expressed in Escherichia coli BL21 (DE3)
Target sequence in this assay (P49841 whole entry): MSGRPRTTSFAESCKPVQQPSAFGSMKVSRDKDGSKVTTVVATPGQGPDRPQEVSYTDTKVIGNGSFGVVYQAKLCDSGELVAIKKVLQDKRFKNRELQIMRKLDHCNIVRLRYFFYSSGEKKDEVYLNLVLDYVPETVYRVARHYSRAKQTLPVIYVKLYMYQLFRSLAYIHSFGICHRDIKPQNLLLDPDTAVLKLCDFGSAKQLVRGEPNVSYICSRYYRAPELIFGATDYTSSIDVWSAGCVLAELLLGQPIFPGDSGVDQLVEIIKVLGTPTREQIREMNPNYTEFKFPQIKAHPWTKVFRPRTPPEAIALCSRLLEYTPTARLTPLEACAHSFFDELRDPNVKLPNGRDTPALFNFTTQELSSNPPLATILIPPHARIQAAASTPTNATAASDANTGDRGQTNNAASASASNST

[2] = target: T1, Glycogen synthase kinase-3 beta; assay: Inhibition of GSK3-beta in human SH-Sy5Y cells assessed as reduction of amyloid beta (25-35)-induced Tau hyperphosphorylation at Ser396 at 10 uM treated 1 hr before amyloid beta (25-35) challenge measured after 6 hrs by Western blotting; type: cell-based
Summary of the method: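 SH-SY5Y cells from ATCC kept in 1:1 DMEM:Ham's F12 with 10% FBS and penicillin/streptomycin under 5% CO2. Grown to about 80% confluence and serum-starved 12 h. Inhibitor added for 1 h, then amyloid beta 25–35 for 6 h. Lysed in SDS loading buffer and run on 10% SDS-PAGE. Western blot on PVDF with rabbit anti-Tau pS396 and ECL detection.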
Target sequence in this assay (P49841 whole entry, looked up): as the sequence (P49841 whole entry) above

[3] = target: T2, Protein kinase C epsilon type (Homo sapiens, UniProt Q02156); assay: Inhibition of recombinant PKCE expressed in Bac-to Bac baculovirus system
T2 sequence (Q02156 whole entry): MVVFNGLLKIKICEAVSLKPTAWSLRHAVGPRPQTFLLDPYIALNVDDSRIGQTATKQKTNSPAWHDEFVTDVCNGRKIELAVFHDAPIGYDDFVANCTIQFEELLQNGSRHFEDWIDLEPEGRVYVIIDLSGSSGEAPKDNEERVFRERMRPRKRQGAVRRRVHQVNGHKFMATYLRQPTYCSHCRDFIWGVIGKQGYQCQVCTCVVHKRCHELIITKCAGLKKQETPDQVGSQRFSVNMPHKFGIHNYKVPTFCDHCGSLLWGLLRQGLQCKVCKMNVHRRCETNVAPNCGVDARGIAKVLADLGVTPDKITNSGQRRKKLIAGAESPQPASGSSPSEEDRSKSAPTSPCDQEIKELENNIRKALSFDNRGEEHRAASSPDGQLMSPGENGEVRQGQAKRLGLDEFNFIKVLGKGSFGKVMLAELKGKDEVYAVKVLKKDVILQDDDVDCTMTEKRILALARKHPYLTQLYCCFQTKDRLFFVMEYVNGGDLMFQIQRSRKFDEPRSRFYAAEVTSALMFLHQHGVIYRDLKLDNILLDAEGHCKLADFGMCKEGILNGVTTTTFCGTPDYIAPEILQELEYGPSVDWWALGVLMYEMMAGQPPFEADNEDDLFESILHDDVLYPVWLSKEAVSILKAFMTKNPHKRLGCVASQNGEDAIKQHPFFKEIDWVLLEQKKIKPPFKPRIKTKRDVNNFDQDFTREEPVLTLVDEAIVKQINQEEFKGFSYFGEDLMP

Aurora kinase A = target: T3, Aurora kinase A (Homo sapiens, UniProt O14965); assay: Inhibition of recombinant Aurora A expressed in Escherichia coli
T3 sequence (O14965 whole entry): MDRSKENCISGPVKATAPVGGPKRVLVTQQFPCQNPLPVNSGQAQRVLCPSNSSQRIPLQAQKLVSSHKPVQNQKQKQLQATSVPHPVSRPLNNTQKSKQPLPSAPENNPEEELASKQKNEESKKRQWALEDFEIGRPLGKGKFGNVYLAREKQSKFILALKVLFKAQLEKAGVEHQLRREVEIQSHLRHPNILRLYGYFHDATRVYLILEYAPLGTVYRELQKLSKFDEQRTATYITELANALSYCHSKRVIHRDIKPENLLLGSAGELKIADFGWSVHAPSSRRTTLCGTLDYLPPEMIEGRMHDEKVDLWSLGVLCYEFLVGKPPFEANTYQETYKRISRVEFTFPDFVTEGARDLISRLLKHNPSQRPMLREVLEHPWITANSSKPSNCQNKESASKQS

[4] = target: T4, Inhibitor of nuclear factor kappa-B kinase subunit beta (Homo sapiens, UniProt O14920); assay: Inhibition of recombinant IKK2 expressed in Bac-to Bac baculovirus system
T4 sequence (O14920 whole entry): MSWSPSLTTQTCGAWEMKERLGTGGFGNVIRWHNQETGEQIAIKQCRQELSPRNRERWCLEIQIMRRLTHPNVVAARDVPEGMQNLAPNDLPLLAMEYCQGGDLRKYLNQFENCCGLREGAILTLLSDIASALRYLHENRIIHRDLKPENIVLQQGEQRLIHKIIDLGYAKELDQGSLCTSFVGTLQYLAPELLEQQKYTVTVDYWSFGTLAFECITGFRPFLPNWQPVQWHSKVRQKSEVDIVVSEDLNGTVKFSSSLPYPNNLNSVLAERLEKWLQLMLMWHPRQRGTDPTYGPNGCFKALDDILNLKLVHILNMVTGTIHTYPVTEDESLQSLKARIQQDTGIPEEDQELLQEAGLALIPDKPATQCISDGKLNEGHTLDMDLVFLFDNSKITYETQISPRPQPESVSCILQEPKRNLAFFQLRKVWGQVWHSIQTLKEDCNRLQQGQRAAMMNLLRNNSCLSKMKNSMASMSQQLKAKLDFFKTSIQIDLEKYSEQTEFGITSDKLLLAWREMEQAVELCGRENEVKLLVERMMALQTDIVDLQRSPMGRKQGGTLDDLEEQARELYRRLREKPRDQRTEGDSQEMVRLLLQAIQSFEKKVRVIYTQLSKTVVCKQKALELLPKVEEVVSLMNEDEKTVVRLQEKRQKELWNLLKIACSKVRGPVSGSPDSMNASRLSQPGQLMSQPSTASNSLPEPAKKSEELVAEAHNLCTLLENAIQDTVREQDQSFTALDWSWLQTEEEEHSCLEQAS

[5] = target: Mitogen-activated protein kinase 3 (Homo sapiens, UniProt P27361); assay: Inhibition of recombinant ERK1 expressed in Escherichia coli
[6] = target: Dual specificity mitogen-activated protein kinase kinase 1 (Homo sapiens, UniProt Q02750); assay: Inhibition of recombinant MEK1 expressed in Escherichia coli
Sequence of Dual specificity mitogen-activated protein kinase kinase 1 (Q02750 whole entry): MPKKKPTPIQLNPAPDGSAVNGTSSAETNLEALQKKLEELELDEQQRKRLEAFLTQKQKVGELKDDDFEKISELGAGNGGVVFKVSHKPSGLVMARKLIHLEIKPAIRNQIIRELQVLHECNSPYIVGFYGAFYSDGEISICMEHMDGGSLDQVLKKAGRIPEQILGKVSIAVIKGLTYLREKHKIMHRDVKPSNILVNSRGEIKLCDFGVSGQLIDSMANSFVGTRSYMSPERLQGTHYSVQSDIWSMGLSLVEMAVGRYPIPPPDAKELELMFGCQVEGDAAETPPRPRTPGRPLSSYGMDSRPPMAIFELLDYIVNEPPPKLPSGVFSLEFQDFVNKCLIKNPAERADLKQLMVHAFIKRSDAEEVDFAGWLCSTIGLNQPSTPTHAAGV

Sequence of Mitogen-activated protein kinase 3 (P27361 whole entry): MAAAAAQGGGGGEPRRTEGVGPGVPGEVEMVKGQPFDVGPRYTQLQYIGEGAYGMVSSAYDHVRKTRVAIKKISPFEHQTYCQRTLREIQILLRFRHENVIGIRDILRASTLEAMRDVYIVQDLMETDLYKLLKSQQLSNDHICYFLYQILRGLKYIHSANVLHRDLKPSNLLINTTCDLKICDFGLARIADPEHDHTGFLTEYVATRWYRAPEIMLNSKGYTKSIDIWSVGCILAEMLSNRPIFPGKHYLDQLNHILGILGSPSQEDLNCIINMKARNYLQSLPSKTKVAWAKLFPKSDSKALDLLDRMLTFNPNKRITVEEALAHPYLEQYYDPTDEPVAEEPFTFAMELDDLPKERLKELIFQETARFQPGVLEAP

| SMILES | IC50 [1] | Activity [2] | other results |
| --- | --- | --- | --- |
| O=C1NC(=O)C(n2ccc3ncccc32)=C1c1cn(CCCN2CCCCC2)c2ccccc12 | 12.4 µM |  |  |
| O=C1NC(=O)C(n2ccc3ncccc32)=C1c1cn(CCCN2CCOCC2)c2ccccc12 | 1.79 µM |  |  |
| O=C1NC(=O)C(n2ccc3ncccc32)=C1c1cn(CCCn2ccnc2)c2cc(Br)ccc12 | 0.95 µM | inactive |  |
| O=C1C(c2cn(CCCn3ccnc3)c3ccccc23)=C(n2ccc3ncccc32)C(=O)N1c1ccccc1 | > 73.3 µM |  |  |
| Cn1cc(C2=C(c3cn(CCCO)c4ccccc34)C(=O)NC2=O)c2ncccc21 | 1.14 µM |  |  |
| CN(C)CCCn1cc(C2=C(n3ccc4ncccc43)C(=O)NC2=O)c2ccc(Br)cc21 | 2.26 µM |  |  |
| CN(C)CCCn1cc(C2=C(n3ccc4ncccc43)C(=O)NC2=O)c2ccc(F)cc21 | 12.4 µM |  |  |
| COc1ccc2c(c1)c(C1=C(n3ccc4ncccc43)C(=O)NC1=O)cn2CCCN(C)C | 22.5 µM |  |  |
| Cn1cc(C2=C(c3cn(CCN4CCOCC4)c4ccccc34)C(=O)NC2=O)c2ncccc21 | 0.9 µM |  |  |
| CN(C)CCCn1cc(C2=C(n3ccc4ncccc43)C(=O)NC2=O)c2ccccc21 | 13.6 µM |  |  |
| O=C1NC(=O)C(n2ccc3ncccc32)=C1c1c[nH]c2ccccc12 | 30.6 µM |  |  |

Molecules with a lower IC50 [1], results first:

| IC50 [1] | Activity [2] | SMILES | other results |
| --- | --- | --- | --- |
| 0.85 µM | inactive | O=C1NC(=O)C(n2ccc3ncccc32)=C1c1cn(CCCCn2ccnc2)c2ccccc12 |  |
| 0.76 µM | Active | Cn1cc(C2=C(c3cn(CCCN4CCOCC4)c4ccccc34)C(=O)NC2=O)c2ncccc21 | IC50 [3]: > 40 µM; IC50 (Aurora kinase A): > 40 µM; IC50 [4]: > 40 µM; IC50 [5]: > 40 µM; IC50 [6]: > 40 µM |
| 0.66 µM |  | Cn1cc(C2=C(c3cn(CCCn4ccnc4)c4ccccc34)C(=O)NC2=O)c2ncccc21 |  |
| 0.55 µM |  | O=C1NC(=O)C(n2ccc3ncccc32)=C1c1cn(CCCn2ccnc2)c2ccccc12 |  |
| 0.48 µM | inactive | COc1ccc2c(c1)c(C1=C(n3ccc4ncccc43)C(=O)NC1=O)cn2CCCn1ccnc1 |  |
| 0.31 µM |  | O=C1NC(=O)C(n2ccc3ncccc32)=C1c1cn(CCCn2ccnc2)c2cc(F)ccc12 |  |
| 0.26 µM | inactive | O=C1NC(=O)C(n2ccc3ncccc32)=C1c1cn(CCn2ccnc2)c2ccccc12 | IC50 [3]: > 40 µM; IC50 (Aurora kinase A): > 40 µM; IC50 [4]: > 40 µM; IC50 [5]: > 40 µM; IC50 [6]: > 40 µM |
| 0.14 µM | Active | O=C1NC(=O)C(n2ccc3ncccc32)=C1c1cn(CCCn2ccnc2)c2ccc(Br)cc12 | IC50 [3]: > 40 µM; IC50 (Aurora kinase A): > 40 µM; IC50 [4]: > 40 µM; IC50 [5]: > 40 µM; IC50 [6]: > 40 µM |
